Most compounds without a hit are left out; they make up all but 3.1% or so of the library.
OX1R antag-1: OX1R (human) antagonism. OX1R-expressing cells, FRET antagonist read-out. O43613. 330,000 tested, 1.8% active. inhibition, % at 6.6 µM; in the data active = inhibition mostly above about 38%, no sharp cut-off; inactive = mostly below about 40%
OX1R antag-2: human HCRTR1 antagonism | O43613 | CHO/OX1R cells, Fluo-8 calcium fluorescence, orexin A | inhibition, % at 5 µM | 330,000 tested, 0.43% active | AID 434989;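 active = inhibition above its plate's threshold, mean inhibition of all tested compounds on the plate plus 3 SD, cut at about 37% in these data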
GalR3 antagonist: blocks the human galanin receptor 3. O60755. HEK293 GalR3-CNG cAMP membrane potential fluorescence; galR3 body fused to GalR1 C-terminus. inhibition, % at 3 µM. 360,000 tested, 0.44% active. AID 651719;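 active = inhibition above the screen-wide average plus 3 SD, cut at about 13% in these data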;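 also: forskolin and galanin both at EC90 stimulate the cells; cAMP rise reported by CNG channel membrane potential dye signal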
Target sequence (O60755 1-299 limits assumed): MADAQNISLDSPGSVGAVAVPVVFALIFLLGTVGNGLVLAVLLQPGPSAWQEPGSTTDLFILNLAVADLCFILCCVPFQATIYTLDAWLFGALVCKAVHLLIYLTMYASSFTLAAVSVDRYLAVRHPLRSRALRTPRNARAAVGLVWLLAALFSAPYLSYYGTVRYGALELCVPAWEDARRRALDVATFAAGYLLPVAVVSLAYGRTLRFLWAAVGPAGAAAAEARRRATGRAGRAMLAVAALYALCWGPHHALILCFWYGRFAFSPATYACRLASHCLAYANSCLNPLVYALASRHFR
CHO parental Ca: counter-screen for OX1R antagonists: effect in parental CHO cells; parental CHO-K1, ATP-induced calcium, Fluo-8 fluorescence; inhibition, % at 5.6 µM; 330,000 tested, 0.63% active; AID 463079;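 active = inhibition above that plate's mean sample inhibition plus 3 SD, cut at about 26% in these data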
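Material – parental CHO cells · Reagent – ATP stimulus · Compound – single nominal dose of 5.6 µM per compound · Detection – Fluo-8 fluorescence · Read-out basis – percent inhibition of calcium signal · Controls – ATP-challenged DMSO wells low, unchallenged DMSO wells high · Repeats – no replicates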
GPR7 antagonist: human neuropeptides B/W receptor 1 antagonism. GPR7-expressing cells, fluorescence antagonist assay. P48145. 290,000 tested, 1.1% active. AID 1861. inhibition, % at 4.4 µM; in the data active = inhibition above about 16%, passing the limit was not always enough;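 also: cells stimulated with the agonist NPW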
Target sequence (P48145 whole entry, looked up): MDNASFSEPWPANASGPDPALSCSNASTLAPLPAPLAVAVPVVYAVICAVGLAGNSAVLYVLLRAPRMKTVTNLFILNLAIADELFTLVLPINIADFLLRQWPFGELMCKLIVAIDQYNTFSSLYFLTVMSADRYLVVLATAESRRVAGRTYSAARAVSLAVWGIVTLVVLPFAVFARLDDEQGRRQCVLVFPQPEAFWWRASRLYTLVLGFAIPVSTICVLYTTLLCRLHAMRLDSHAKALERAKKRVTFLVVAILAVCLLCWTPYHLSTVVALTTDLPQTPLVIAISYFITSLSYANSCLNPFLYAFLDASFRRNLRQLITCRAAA
OX1R HTRF confirm: OX1R (human) antagonism, HTRF confirmed; inhibition, % at 6.6 µM; OX1R-expressing cells, HTRF antagonist assay; AID 492964; 1,800 tested, 49% active; shares compounds with OX1R antag-1; in the data active = inhibition above about 55%;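 also: CHO cells expressing OX1R stimulated with orexin A at about EC80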
CHO-K1 HTRF cnt: signal in parental CHO-K1 cells, OX1R antagonist counter-screen; shares compounds with OX1R antag-1; 1,800 tested, 48% active; AID 493232; inhibition, % at 6.6 µM; HTRF counterscreen; in the data active = inhibition above about 17%
A number is an active result; - = inactive; . = no result given; + = active, no number.

SMILES	OX1R antag-1	OX1R antag-2	GalR3 antagonist	CHO parental Ca	GPR7 antagonist	OX1R HTRF confirm	CHO-K1 HTRF cnt
O=C(CS(=O)c1ccc(C(F)(F)F)cc1[N+](=O)[O-])Oc1ccccc1 (configuration not stated)	86	-	-	-	-	-	-
CCOC(=O)CC1ON(C)C(=O)N1c1ccc([N+](=O)[O-])cc1 (configuration not stated)	101	-	-	-	-	-	-
COc1cc(/C=N/Nc2nncn2N)ccc1OCc1c(C)no[n+]1[O-]	89	-	-	-	-	-	18
O=C(Nc1ccc(C(=O)O)cc1)Nc1ccc([N+](=O)[O-])cc1	-	-	-	-	-	.	.
Cc1cc(C)c(O)c(-c2cc(C(=O)NCCc3ccc(S(N)(=O)=O)cc3)[nH]n2)c1	98.0	-	-	-	-	-	-
CCOC(=O)c1sc(NC(=O)c2ccc(C)s2)cc1C	79	-	-	-	-	-	-
O=C(O)C1CCN(S(=O)(=O)c2cccc3nsnc23)CC1	-	-	-	-	-	.	.
COc1ccc(OC)c(NC(=O)C2(C)CCN2C(C)C)c1 (configuration not stated)	.	.	-	.	.	.	.
CN(CC(=O)NCCCN1CCOCC1)S(=O)(=O)c1cc(Cl)ccc1Cl	.	.	-	.	-	.	.
O=c1oc(-c2ccccc2)nc2sc3c(c12)CCC3	-	-	-	-	-	.	.
CCCC(=O)NC1=C(Cl)C(=O)c2ccccc2C1=O	.	.	-	.	.	.	.
Cc1n[nH]c(C)c1N1C(=O)c2cccc3c(Br)ccc(c23)C1=O	79.7	-	-	-	-	-	40.0
O=[N+]([O-])c1ccc2c(c1N1CCCCC1)=NC1(CCCCC1)[N+]=2[O-]	77	-	-	-	-	-	77
C[C@H](CO)N1C[C@H](C)[C@@H](CN(C)C(=O)Cc2ccccc2)OCc2cn(nn2)CCCC1=O	.	.	-	.	.	.	.
CCCNC(=O)C1(C)CCCN(CC(=O)c2ccccc2OC)C1 (configuration not stated)	.	.	-	.	.	.	.
CC1=CC(=NOC(=O)c2cccc([N+](=O)[O-])c2)C=C(C)C1=O	118.3	-	-	-	-	-	17.8
CCOC(=O)C1(C)CCN1C(=O)c1ccc(C(=O)OC)cc1 (configuration not stated)	.	.	-	.	.	.	.
C[C@@H]1ON(C)[C@H]2C[C@H]3c4cc(-c5cccc(Cl)c5)ccc4CCN3C[C@@H]12	.	.	-	.	.	.	.
COc1ccc2nc(COC(=O)c3ccco3)c(C(C)=O)[n+]([O-])c2c1	125.5	-	-	-	-	-	34.9
CC(=O)NN1C(=O)c2ccc3c4c(ccc(c24)C1=O)C(=O)N(NC(C)=O)C3=O	83.2	-	-	-	-	69.1	174.1
COc1ccccc1C(=O)Oc1ccc2c(c1)O/C(=C\c1ccncc1)C2=O	78	-	-	-	-	-	-
COCCN(C(=S)Nc1c(C)cccc1C)C(C)c1cccs1 (configuration not stated)	147	-	-	-	-	-	-
CN(CC(=O)NCCN1CCCCCC1)S(=O)(=O)c1cccc2nsnc12	80.4	-	-	-	-	-	41.5
O=Cc1c(Sc2ccccn2)nc2ccccn2c1=O	95.5	-	-	-	-	-	44.6
COc1ccc2[nH]c(C(=O)O)c(CCNC(C)=O)c2c1	-	-	-	-	-	.	.
SMILES	OX1R antag-1	OX1R antag-2	GalR3 antagonist	CHO parental Ca	GPR7 antagonist	OX1R HTRF confirm	CHO-K1 HTRF cnt
O=C(O)c1ccc2nc3c(nc2c1)-c1ccccc1C3=O	+	-	-	-	-	64	84
COc1ccc(NC(=O)C2CCCCN2S(=O)(=O)c2ccc(F)cc2)cc1 (configuration not stated)	87	-	-	-	-	-	-
CCCOc1ccc(C(=O)NNC(=S)NC(C)=O)cc1	-	-	-	-	-	.	.
O=C1C(Cl)=C(NCCN2CCCCC2)C(=O)c2ccccc21	90	-	.	-	-	68	71
O=C(C[C@H]1CC[C@@H]2[C@H](COC[C@H](O)CN2Cc2cccc(C(F)(F)F)c2)O1)NCCc1ccccc1	.	.	-	.	.	.	.
Cc1cnc2cc([N+](=O)[O-])ccc2n1	101	-	-	-	-	66	84
O=S(=O)(Nc1nc2ccccc2nc1N1CCN(CCO)CC1)c1cc(F)ccc1F	-	-	-	-	.	.	.
COC(=O)[C@]12CCCCC=C1N(Cc1ccccc1)C(=O)[C@H](CC(=O)NCc1ccc(OC)c(OC)c1)C2	.	.	-	.	.	.	.
COc1ccc(NC(=O)CN(C)C(=O)CSCC(=O)Nc2ccc(C)cc2)cc1	-	-	-	-	.	.	.
CCC1(CC)N([O-])C(C)=C(c2ccccc2)[N+]1=O	-	-	-	-	-	.	.
CCCC(=O)OCCNc1cc(SCCC(=O)OC)c2nonc2c1[N+](=O)[O-]	120	-	-	-	-	64	79
Cn1cc([N+](=O)[O-])c(C(=O)NNC(=O)c2ccc([N+](=O)[O-])cc2)n1	98	-	-	-	-	-	53
Cc1cccc(Nc2nc(-c3ccc(O)cc3O)cs2)n1	-	-	-	-	-	.	.
COc1ccc(-n2nc(C(=O)N3CCCCC3)c(C)c(C#N)c2=O)cc1	112.9	-	-	-	-	77.3	50.3
CC(=O)Nc1ccc(Nc2ccc3nonc3c2[N+](=O)[O-])cc1	+	-	-	-	-	54.7	93.1
CCOC(=O)C(C)/C(C)=N\Nc1ccc([N+](=O)[O-])cc1[N+](=O)[O-] (configuration not stated)	85	-	-	-	-	-	19
O=C(C(=O)N1CCN(Cc2ccccc2)CC1)c1c[nH]c2ccccc12	-	-	-	-	.	.	.
CC1CC(C)CN(C(=O)Cn2nnc(-c3ccc(Br)cc3)n2)C1 (configuration not stated)	-	-	-	-	-	.	.
O=C(COC(=O)c1ccc([N+](=O)[O-])s1)NCc1ccc(F)cc1	89	-	-	-	-	-	48
O=C1NC(=O)C(c2cccs2)(c2cccs2)N1	-	-	-	-	-	.	.
CC1CCC(N(C)C(=O)CN2C(=O)NC(c3ccccc3)(c3ccccc3)C2=O)CC1 (configuration not stated)	.	.	-	.	.	.	.
CCN(CC)C(=O)Cn1cc(C(=O)C(=O)NCCCN2CCCCC2)c2ccccc21	-	-	-	-	-	.	.
C[C@@H](NC(=O)C1(c2ccccc2)CCN(C(=O)OC(C)(C)C)CC1)C(=O)N[C@@H](C(=O)O)c1ccccc1	87	-	-	-	-	-	-
CCOc1c(C)cnc2c1c(=O)n(CC(=O)NCC1CCCO1)c(=O)n2C (configuration not stated)	-	-	-	-	.	.	.
O=C(N/N=C/c1ccccc1[N+](=O)[O-])C(=O)N1CCCC1	92.2	-	-	-	-	-	26.4
COc1ccc(-n2nc3cc(C)c(N)c(Br)c3n2)cc1	92	-	-	-	-	-	-
CC(C)NC(=O)N(C)C[C@H]1Oc2ccc(NC(=O)c3ccncc3)cc2C(=O)N([C@H](C)CO)C[C@@H]1C	-	-	-	-	.	.	.
